Experimental data taken from article PMC5538152 (Pharmacognosy Magazine, 2017).

Columns and labels:
[1] = test system: CCD-18Co normal human colon fibroblast cell line; test: In vitro cytotoxicity assay; type: cell-based; conditions: 72 h
[2] = test system: HT29 cells; test: Cell cycle analysis; type: cell-based, human; conditions: 72 h; for Percentage of cells in G2-M phase (Dip G2): untreated 7.70%; for Percentage of cells in G0-G1 phase (Dip G1): untreated 65.54%
[3] = test system: caspase 8 in HT29 cells; test: Active caspase 8 by flow cytometry; type: cell-based, human; conditions: 72 h of treatment
How it was run: (§1)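 HT29 cells were seeded at 1 × 10^5 cells/ml overnight, then exposed to test compound at 8, 14 or 28 μM for 72 h (37°C, 5% CO2), with untreated cells in 0.5% DMSO as control. Harvested, PBS-washed cells were labelled 45 min at 37°C with FITC-IETD-FMK (caspase 8) or FITC-LEHD-FMK (caspase 9), then washed and read by flow cytometry in FL1. Means ± SD, ≥3 independent experiments.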

[4] = test system: caspase 9 in HT29 cells; test: Active caspase 9 by flow cytometry; type: cell-based, human; conditions: 72 h of treatment
How it was run: as §1

[5] = test system: HT29 cells; test: Cell morphology by phase contrast microscopy; type: cell-based, human; conditions: 8, 14, 28 μM; dose- and time-dependent
[6] = test system: HT29 cells; test: Nuclear morphology by Hoechst 33342/propidium iodide staining; type: cell-based, human; conditions: 8 μM, 48 h
How it was run: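 Overnight cultures (1 × 10^5 cells/ml) were given test compound at 8, 14 or 28 μM or 0.5% DMSO for 48 h at 37°C, 5% CO2. Cells were harvested, washed in cold PBS and incubated with Hoechst 33342 (10 μg/ml) for 7 min at 37°C. PI (2.5 μg/ml) was then added for 15 min in the dark at room temperature. Cells were dried on slides and nuclei examined by fluorescence microscopy at ×630.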

[7] = test system: DLD-1 colon carcinoma cell line; conditions: read-out: IC50 against DLD-1; cited from earlier work
[8] = test system: HeLa cervical carcinoma cell line; conditions: read-out: IC50 against HeLa; cited from earlier work
[9] = test system: caspase 8 and caspase 9; conditions: cited from earlier work

Structure (SMILES) | Toxicity to normal colon cells (words) ([1]; listed as Rutamarin) | Toxicity to normal colon cells (words) ([1]; listed as rutamarin) | IC50 ([1]; Homo sapiens, CCD-18Co, read-out: IC50 (μM), CCD-18Co, 72 h of incubation, SRB) [µM] | Percentage of cells in G2-M phase (Dip G2) ([2]; 8 μM) [%] | Percentage of cells in G0-G1 phase (Dip G1) ([2]; 8 μM) [%] | Percentage of cells in G2-M phase (Dip G2) ([2]; 14 μM) [%] | Percentage of cells in G0-G1 phase (Dip G1) ([2]; 14 μM) [%] | Percentage of cells in G2-M phase (Dip G2) ([2]; 28 μM) [%] | Percentage of cells in G0-G1 phase (Dip G1) ([2]; 28 μM) [%] | Caspase 8 activation relative to untreated cells [3] [fold] | Caspase 9 activation relative to untreated cells [4] [fold] | Cellular morphological changes [5] | Nuclear morphology [6] | IC50 [7] [µM] | IC50 [8] [µM] | Caspase activation [9]
C=CC(C)(C)c1cc2cc3c(cc2oc1=O)OC(C(C)(C)OC(C)=O)C3 (stereo not shown) [Rutamarin (8), rutamarin] | not toxic to CCD-18Co cells | exerted no damage against the normal cells | ≥ 100 | 12.05 | 75.26 | 12.60 | 76.20 | 15.24 | 76.58 | 15 | 4 | apoptotic bodies, cell shrinkage, detachment, and rounding were observed | chromatin condensation | 37.5 | 50.7 | –
CCCC(=O)c1c(O)c(C/C=C(\C)CCC=C(C)C)c(O)c2c([C@@H](O)CC)cc(=O)oc12 [kayeassamin A] | – | – | – | – | – | – | – | – | – | – | – | – | – | – | – | activate caspase 8 more than caspase 9
